Many of the other results were omitted from the sample, so hits are more common in it than they were.
Hsp70 activator – switches on Hsp70 transcription; HeLa Hsp70 promoter luciferase reporter, luminescence; scaled: vehicle 0, proteasome-inhibitor control 100%; activation, % at 10 µM; actives 0.04% (n = 200,000); AID 1203;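 active = activation above the mean across all tested compounds plus 3 SD, cutoff set per campaign, cut at about 5.5% in these data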;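 also: 100% = MG132 at 30 µM as the positive control and 0% = DMSO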
HSF1 inhib – HSF1 inhibition. actives 0.77% (n = 300,000). NIH3T3-HGL HSE-luciferase, MG132-induced, luminescence 8 h; active compounds read low. activity change, negative = inhibition, % at 7.5 µM (by protocol);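 active = more than half of replicate wells show activity change below -50%, luminescence cut by over half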;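 also: luciferase reports HSF-1 transcriptional activity via heat shock element; 0% = median of DMSO wells and -100% = zero luminescence signal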
T cruzi repl – blocks replication of Trypanosoma cruzi | T. cruzi beta-gal in NIH3T3, luminescence, 90 h | inhibition, % (test concentration not listed) | actives 1.4% (n = 300,000);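 active = mean inhibition across valid replicates above about 55%, limit read from the data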;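 also: signal also drops with host cell toxicity which is not excluded here; 0% = plate median of DMSO wells and 100% = zero luminescence signal; higher percent means less beta-gal luminescence so fewer parasites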
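System: mouse NIH/3T3 fibroblasts infected with β-gal-expressing T. cruzi Tulahuen C4 / Input: NIH/3T3 cells, 5,000 per well / Buffer or medium: Low-serum DMEM with 2% FBS / Probe or stimulus: 5000 reporter trypomastigotes per well / Schedule: ≥90 h infection period, 3 h prior cell attachment / Measured by: GalScreen luminescence, 60 min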
Lmaj promast – Leishmania major promastigote growth inhibition; AID 1063; actives 9% (n = 200,000); Leishmania major promastigotes, resazurin fluorescence viability; inhibition, % at 10 µM; in the data active = inhibition above about 50%;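 also: promastigotes grown with compound for 44 hours at 28 °C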
HSF1 activator – increases HSF-1 driven luciferase reporter signal. NIH3T3-HGL HSF-1 luciferase reporter, MG132, 8 h; 100% = twice DMSO control signal. activation, % at 9 µM. actives 1.7% (n = 300,000);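 active = mean replicate activation of at least 50% with a set share of replicates each reaching 50%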;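 also: 0% = median of the neutral control wells and 100% = twice that signal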
An asterisk follows results filed as active; . = no result shown.

SMILES	Hsp70 activator	HSF1 inhib	T cruzi repl	Lmaj promast	HSF1 activator
COc1ccc(-c2nnc(SCC(=O)N(Cc3ccccc3)C(C)(C)C)o2)cc1OC	-0.3	-4.7	16.3	57.5*	-0.6
COc1ccc(-n2c(C)nnc2SCC(=O)Nc2ccccc2F)cc1	.	-4.4	-13.6	.	15.5
O=C(OCc1nnc(-c2ccccc2)o1)c1cccc(-n2cnnn2)c1	.	-0.5	-7.3	.	-3.3
CCOc1ccc(NC(=O)CN(C)C(=O)CC(NC(=O)c2ccccc2)c2ccccc2)cc1OCC (stereo not given)	.	0.4	0.2	.	-1.9
COc1cc(/C=C/c2ccc3cccc([N+](=O)[O-])c3n2)ccc1OCC#N	0.3	-3.9	8.8	5.9	7.6
CCCn1c(SCC(=O)O)nc2ccccc21	-0.1	2.0	0.8	-7.0	-0.4
COc1ccc(Nc2nc(N3CCCC3)nc3ccccc23)c(OC)c1	-0.7	4.3	65.1*	100.3*	3.9
O=C(c1nc2ccccn2c1CNCCOc1cccnc1)N1CCOCC1	-0.2	2.6	-7.6	-3.8	-2.6
CC(NS(=O)(=O)c1ccc2c(c1)c(=O)n(C)c(=O)n2C)C(=O)NC1CCCCC1 (stereo not given)	.	3.2	-31.5	.	-19.3
COc1ccc(/C=C/C(=O)c2ccccc2)cc1Cn1nnc2ccccc21	0.3	15.3	18.0	100.0*	5.1
CC(C)(C)c1ccccc1OCCOCCNCc1ccccc1	-0.2	-1.9	23.3	96.5*	1.8
Cc1cc(C)c2cc(CN(CCN(C)C)C(=O)Nc3ccccc3Cl)c(=O)[nH]c2c1	-0.2	-50.2*	29.6	58.3*	-59.6
CC1(C)CC2(CC(c3ccc(F)cc3)c3ccc(O)cc3O2)NC(=S)N1 (stereo not given)	.	3.3	10.0	.	4.9
O=C1CCN(Cc2ccc(O)cc2)CCN1[C@H](CO)c1ccccc1	.	-0.5	4.5	.	-1.5
COc1ccc(OC)c(S(=O)(=O)Nc2ccc(O)c3ccccc23)c1	-0.2	7.3	12.2	99.9*	28.7
COc1ccc(N2CCN(c3oc(COc4ccccc4)nc3C#N)CC2)cc1	0.5	.	.	-6.0	.
OC(CON=C1c2ccccc2-c2ccccc21)CN1CCNCC1 (stereo not given)	-0.1	3.7	1.8	91.6*	-1.3
O=S(=O)(Cc1cc(-c2ccc(Cl)cc2)no1)c1ccccc1	0.2	13.8	3.1	1.0	12.8
Cc1cc(N2C(=O)C(O)=C(C(=O)c3ccc(C)o3)C2c2ccc([N+](=O)[O-])cc2)no1 (stereo not given)	.	-2.9	-33.6	.	-19.5
COc1cc(-n2nc(C)c3c2OC(N)=C(C#N)C3c2ccccc2)c(Cl)c(Br)c1O (stereo not given)	0.0	52.5	-7.3	4.7	78.2*
CCOC(=O)c1c(-c2ccccc2)oc2cc(CN(C)C)c(O)c(CN(C)C)c12	-0.3	2.7	33.6	100.1*	3.8
O=C(Nc1ccc(Cc2ccncc2)cc1)C1CCC(N2C(=O)C3C4C=CC(C5CC45)C3C2=O)CC1 (stereo not given)	-0.3	5.4	42.5	51.6*	32.8
COc1ccc(CCNC2CC(C)N(C)CC2C)cc1OC (stereo not given)	-0.1	-10.1	8.7	69.0*	-5.4
COc1ccc(N2CC(O)=C(c3nc(-c4ccc(Br)cc4)cs3)C2=N)cc1	-0.1	16.2	-2.6	-10.6	49.1
COC(=O)c1ccc(-n2c(C)cc(/C=N/Nc3nc(C)cc(=O)[nH]3)c2C)cc1	.	-3.6	-4.3	.	-6.6
SMILES	Hsp70 activator	HSF1 inhib	T cruzi repl	Lmaj promast	HSF1 activator
O=C(c1ccccc1NS(=O)(=O)c1cccc(C(F)(F)F)c1)N1CCc2ccccc21	-0.4	2.8	6.7	65.5*	1.5
O=C(c1cn(CC(=O)N2CCCCC2)c2ccccc12)C1CC1	0.1	37.7	-2.3	-4.7	61.6*
CN(C)Cc1c(O)ccc2oc(Cc3ccccc3)cc12	-0.4	6.2	-1.6	76.9*	17.9
CC(=O)c1cc(C#N)c(SCCC(C)C)nc1C	0.0	6.2	31.4	-3.6	7.2
Cc1ccccc1NC(=O)COC(=O)c1ccc(S(C)(=O)=O)c([N+](=O)[O-])c1	0.4	-93.0*	-6.7	-5.7	-93.6
CN(C)C(=O)CN1CCN(Cc2cn(C)nc2-c2ccc3c(c2)OCCO3)CC1	-0.3	-2.8	-1.8	-1.2	-1.4
Cc1sc2ncnc(NCCCn3ccnc3)c2c1C	-0.4	-13.1	-17.1	55.3*	-23.8
CCOc1ccc(-n2c(-c3ccccc3)c[n+]3c2CCCCC3)cc1	-0.4	-6.0	60.0*	100.3*	-7.2
Cc1ccc(NC(=O)CN2C(=O)NC(C)(c3ccc(Cl)cc3)C2=O)cc1S(=O)(=O)N1CCOCC1 (stereo not given)	0.0	-0.8	-11.4	56.1*	14.4
CC1CCN(CC(O)COc2cccc(F)c2)CC1 (stereo not given)	-0.2	-9.2	-12.8	66.4*	-7.0
COc1ccc(-c2cc(CNS(=O)(=O)c3ccccc3)on2)cc1	0.1	4.4	0.5	-0.9	-16.1
NS(=O)(=O)c1ccc(CCNC(=O)CNS(=O)(=O)c2cccc(Br)c2)cc1	0.4	-6.6	-1.7	-4.6	-9.5
CCNS(=O)(=O)c1ccc(C)c(-n2cnnn2)c1C	-0.2	3.7	10.9	-3.1	6.6
Oc1c(N=NC(=S)Nc2ccccc2F)c2ccccc2n1Cc1ccc(Cl)cc1	-0.3	-18.2	60.9*	95.7*	-18.9
CCCn1c(SCC(=O)N2c3ccccc3Sc3ccccc32)nc2ccccc21	-0.3	17.7	57.1*	2.8	20.6
COc1ccc(OC)c(C(c2nnnn2C2CCCC2)N2CCN(c3ccccc3F)CC2)c1 (stereo not given)	0.1	1.1	8.7	99.3*	18.8
CN(C)CCCNc1ccc(-c2cc(Nc3cccc(Cl)c3)ncn2)cn1	.	0.3	48.6	.	1.1
Cc1cc(Nc2ccc(Cl)cc2)n2nnnc2n1	-0.1	2.6	10.8	6.3	22.1
Cc1sc(NC(=O)Cc2ccc3c(c2)OCO3)nc1-c1ccc2c(c1)CCN2C(=O)c1ccc(F)cc1	-0.4	-2.2	18.6	86.5*	-2.3
Cc1ccc(S(=O)(=O)N/N=C\c2cn(CC(N)=O)c3ccccc23)cc1C	.	3.5	10.8	.	-4.4
O=C(CSc1nnc(NC(=O)c2ccccc2F)s1)NC1CC1	.	11.7	-4.7	.	14.8
c1ccc(Cn2c(CN3CCCC3)nc3ccccc32)cc1	0.1	-11.9	-16.6	3.5	-6.4
O=C(NCCOc1cccnc1)C1CCC(=O)N(Cc2ccccc2F)C1 (stereo not given)	.	-4.6	-13.4	.	-0.2
CC(O)CNc1nc(Cl)c(C#N)s1 (stereo not given)	0.1	1.4	-16.8	-0.8	4.2
CN1CCN(c2ccc(CNC(=O)c3cc4ccccc4o3)cc2)CC1	.	-2.3	3.6	.	1.0
Cc1ccc(Nc2ncc(C(=O)NCCCN3CCN(C)CC3)c3ccccc23)cc1Cl	-0.2	7.6	6.1	84.1*	-3.2
CCN1C(=O)C2(SC(NC(C)=O)=NN2C(C)=O)c2cc(C)cc(C)c21 (stereo not given)	0.1	2.4	0.9	70.5*	-1.4
Cc1ccc(OCC(=O)N2CCN(c3nnc(-c4ccccc4)c4ccccc34)CC2)cc1	-0.8	16.1	69.6*	89.1*	11.3

High-throughput results: PubChem, several laboratories
